{"source": "ChEMBL document CHEMBL4342508", "about": "“Discovery and Pharmacokinetics of Sulfamides and Guanidines as Potent Human Arginase 1 Inhibitors” (ACS Med Chem Lett, 2020)", "details_in_all_cases": "in vivo", "key": {"[1]": {"experiment": "Mean residence time in Sprague-Dawley rat at 3 mg/kg, iv measured up to 24 hrs by LC-MS/MS analysis", "type": "ADME, organism-based", "in_short": "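Male Sprague–Dawley rats dosed with the hydrochloride salt at 3 mg/kg i.v. or 10 mg/kg p.o.; plasma concentration–time profiles followed over 24 h, with PK parameters derived from them. Oral bioavailability comes from comparing the p.o. and i.v. arms.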"}, "[2]": {"experiment": "Mean residence time in BALB/c mouse at 3 mg/kg, iv measured up to 24 hrs by LC-MS/MS analysis", "type": "ADME, organism-based"}, "[3]": {"experiment": "Clearance in Sprague-Dawley rat at 3 mg/kg, iv measured up to 24 hrs by LC-MS/MS analysis", "type": "ADME, organism-based"}, "[4]": {"experiment": "Oral bioavailability in Sprague-Dawley rat at 10 mg/kg measured up to 24 hrs by LC-MS/MS analysis", "type": "ADME, organism-based"}, "[5]": {"experiment": "Oral bioavailability in rat", "type": "ADME, organism-based", "in_short": "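Male Sprague–Dawley rats were dosed at 3 mg/kg i.v. and 10 mg/kg p.o., and plasma concentrations were followed over time for up to 24 h after dosing. Oral bioavailability comes from the p.o. versus i.v. plasma exposure profiles.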"}, "[6]": {"experiment": "Clearance in rat", "type": "ADME"}}, "data": [{"compound": "N=C(N)NC[C@](N)(CCCCB(O)O)C(=O)O", "values": [{"measurement": "MRT", "setting": "[1]", "value": 715, "unit": "min"}]}, {"compound": "NC(CCCCB(O)O)(CNS(N)(=O)=O)C(=O)O", "note": "(configuration not stated)", "values": [{"measurement": "MRT", "setting": "[2]", "value": 48.6, "unit": "min"}]}, {"compound": "N=C(N)NCC(N)(CCCCB(O)O)C(=O)O", "note": "(configuration not stated)", "values": [{"measurement": "MRT", "setting": "[2]", "value": 15.6, "unit": "min"}]}, {"compound": "N[C@@H](CCCCB(O)O)C(=O)O", "values": [{"measurement": "clearance", "setting": "[3]", "value": 2.3, "unit": "mL/min/kg"}, {"measurement": "bioavailability", "setting": "[4]", "value": 89, "unit": "%"}]}, {"compound": "C[C@H](N)C(=O)N1C[C@H](CCCB(O)O)[C@](N)(C(=O)O)C1", "values": [{"measurement": "bioavailability", "setting": "[5]", "value": 52, "unit": "%"}, {"measurement": "clearance", "setting": "[6]", "value": 10, "unit": "mL/min/kg"}]}]}
